TAG inh – inhibitors of triacylglycerol accumulation, primary screen, cell-based, uHTS, fluorescence, H9c2 | H9c2 cells, Nile Red lipid (TAG) fluorescence; cells loaded with 200 µM oleic acid | inhibition, % at 12.5 µM | 230,000 tested, 0.66% active | AID 651582, 2012;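 active means pattern-corrected inhibition of lipid staining of at least 50% with the nuclear-stain viability signal not falling by more than 50%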
Hck Nef HTS – inhibitors of Nef-activated human Hck kinase, primary screen, biochemical, Z-Lyte FRET, 384-well, Hck-YEEI. Tyrosine-protein kinase HCK (Homo sapiens), P08631. Recombinant Hck-YEEI plus Nef, Z-Lyte FRET kinase assay. inhibition, % at 20 µM. 220,000 tested, 0.68% active;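 active means Hck-Nef kinase inhibition above about 50%, limit read from the data; inactive means inhibition below that limit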
PKD1 kinase inh – inhibitors of human PKD1 kinase, biochemical, fluorescence polarization. Serine/threonine-protein kinase D1 (Homo sapiens), Q15139. PKD1 kinase fluorescence polarization assay. 200,000 tested, 0.056% active. inhibition, % (test concentration not listed). AID 797, 2007; in the data active means inhibition above about 50%
Rad51 HR inh – human RAD51 strand exchange inhibitors, primary screen, biochemical, fluorescence; hRad51 DNA strand exchange, fluorescence dequenching; inhibition, % at 10 µM; 200,000 tested, 0.085% active; AID 1385, 2008;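 active means inhibition above 40% at the single screening dose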
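Test system: preformed human Rad51 ssDNA filaments; also added: Donor/quencher-labelled 47-bp dsDNA substrate; doses: 10 µM final, single point; times: 37 °C 15-min filament assembly, 30-min compound preincubation, 15-min exchange; detection: FRET fluorescence dequenching, excitation 485 nm, emission 520 nm; read-out basis: Fluorescence-based percent inhibition, control- and blank-normalised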
PERK inh – block of dimerizer-induced PERK translation repression, primary screen, PERK inhibitor project, CHO PERK-DD cells, SEAP luminescence, HTS; Eukaryotic translation initiation factor 2-alpha kinase 3 (Homo sapiens), Q9NZJ5; CHO PERK-DD fusion, SEAP luminescence translation reporter; inhibition, % at 5.6 µM; 220,000 tested, 0.17% active; AID 1416, 2008;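 active means inhibition above the mean inhibition of all tested compounds plus 3 SD, set separately per screening campaign, cut at about 2.9% in these data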;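 further: PERK kinase domain activated by AP20187 dimerizer at 100 nM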
Mdm2 ligase inh – MDM2-luciferase reporter signal enhancers, primary screen, MDM2 E3 ligase inhibitor project, cell-based, luminescence, 1536-well; E3 ubiquitin-protein ligase Mdm2 (Homo sapiens), Q00987; cell-based MDM2 ubiquitination luciferase reporter, 2 h; 0 = plate control, 100 = twice control, blank-subtracted; signal enhancement, % at 5 µM; 210,000 tested, 0.11% active;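 active means signal enhancement of 30% or more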;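 further: luminescence tracks abundance of the self-degrading MDM2-luciferase fusion protein; higher signal means inhibition of MDM2 E3 ligase activity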
Target sequence (Q00987 whole entry, looked up, the tested form may be a part): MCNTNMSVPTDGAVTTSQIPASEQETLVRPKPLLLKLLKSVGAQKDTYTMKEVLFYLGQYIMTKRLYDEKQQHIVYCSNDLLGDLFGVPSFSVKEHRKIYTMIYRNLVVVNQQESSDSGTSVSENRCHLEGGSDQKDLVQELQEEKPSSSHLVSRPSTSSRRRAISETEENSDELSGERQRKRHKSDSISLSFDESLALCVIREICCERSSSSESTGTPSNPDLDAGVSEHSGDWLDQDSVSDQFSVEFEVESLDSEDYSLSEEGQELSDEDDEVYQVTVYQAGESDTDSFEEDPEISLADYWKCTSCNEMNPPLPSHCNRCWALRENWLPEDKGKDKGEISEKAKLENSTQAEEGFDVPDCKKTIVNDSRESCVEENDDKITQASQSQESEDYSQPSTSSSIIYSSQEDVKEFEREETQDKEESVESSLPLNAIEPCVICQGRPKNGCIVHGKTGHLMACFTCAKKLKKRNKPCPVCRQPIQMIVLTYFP
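Buffer or medium: Cells held in DMEM | Assay system: Stable mammalian line carrying autodegrading MDM2–luciferase fusion reporter | Quantity: 2000 cells/well | Times: 4 h settle plus 2 h compound, 37 °C | Doses: One concentration, 5 µM, with 0.2% DMSO | Technique: Luminescence with SteadyLite reagent, 15 min at room temperature | Benchmarks: Plate controls and plate blanks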
H9c2 TAG conf – triacylglycerol accumulation inhibitors, retest, confirmation, cell-based, single concentration, Nile Red fluorescence, H9c2. shares compounds with TAG inh. H9c2 lipid accumulation; cells loaded with 200 µM oleic acid. inhibition, % at 12.5 µM. 990 tested, 71% active;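 active means mean inhibition across replicates of 40% or more; inactive means mean inhibition below 40%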
Hits are given with their value; i = inactive; nt = no result shown. An excerpt weighted towards active compounds, which were near 1.3% of everything screened.

SMILES | TAG inh | Hck Nef HTS | PKD1 kinase inh | Rad51 HR inh | PERK inh | Mdm2 ligase inh | H9c2 TAG conf
c1ccc(N(c2ccccc2)c2nc(N3CCCC3)nc(-n3ccnc3)n2)cc1 | 60.0 | i | i | nt | i | i | 43.3
O=C(Nc1ccc(-c2csc(Nc3ccc(Cl)cc3)n2)cc1)c1cccc(C(F)(F)F)c1 | nt | i | nt | i | nt | i | nt
Cc1cccc(N2CN(S(=O)(=O)c3cccc([N+](=O)[O-])c3)c3nc4ccccc4nc32)c1 | 54 | nt | nt | nt | nt | nt | i
CCCCC(=O)N(C)c1c(CC)nc2c(OCC(N)=O)cccn12 | i | nt | nt | nt | nt | nt | nt
COc1ccccc1N1CN(S(=O)(=O)c2ccc(C)cc2)c2nc3ccccc3nc21 | i | nt | nt | nt | nt | nt | nt
COc1ccc(C(=O)NCC(=O)OCC(=O)Nc2sccc2C#N)cc1OC | i | i | i | i | i | i | nt
Oc1ccc(C[C@H]2CNC(=S)N2CC2CCCN2C[C@H](Cc2ccc(O)cc2)N2C[C@H](Cc3ccc(O)cc3)N(CC3CCCCCC3)C2=S)cc1 (stereo partly specified) | 76 | nt | nt | nt | nt | nt | 72
C[C@@H]1CN([C@H](C)CO)C(=O)c2cc(Br)cnc2O[C@@H]1CN(C)C(=O)Nc1ccccc1 | i | nt | nt | nt | nt | nt | nt
CC(C)C[C@H]1CNC(=S)N1CC1CCCN1C[C@H](CC(C)C)N1C[C@H](CC(C)C)N(CCc2ccccc2)C1=S (stereo partly specified) | 74 | nt | nt | nt | nt | nt | 82
Cc1ccc(C2C(C=Nc3c(C)n(C)n(-c4ccccc4)c3=O)=C(c3ccccc3)Oc3ccccc32)cc1 (stereo unspecified) | 69 | i | i | i | i | i | 57
COc1ccc(CCC(=O)NCCS(=O)(=O)N2CCN(c3ccccc3)CC2)cc1 | i | nt | nt | nt | nt | nt | nt

Screening results from PubChem.
